Experimental data published in ChEMBL document CHEMBL4390681, “Novel allosteric covalent inhibitors of bifunctional Cryptosporidium hominis TS-DHFR from parasitic protozoa identified by virtual screening” (Bioorg Med Chem Lett, 2019).
The source made the active and inactive calls. The calls are words filed in the database; no cut-off is given here.

T1: Bifunctional dihydrofolate reductase-thymidylate synthase (Cryptosporidium hominis) (UniProt A0A0S4TER9)
T1 sequence (whole entry): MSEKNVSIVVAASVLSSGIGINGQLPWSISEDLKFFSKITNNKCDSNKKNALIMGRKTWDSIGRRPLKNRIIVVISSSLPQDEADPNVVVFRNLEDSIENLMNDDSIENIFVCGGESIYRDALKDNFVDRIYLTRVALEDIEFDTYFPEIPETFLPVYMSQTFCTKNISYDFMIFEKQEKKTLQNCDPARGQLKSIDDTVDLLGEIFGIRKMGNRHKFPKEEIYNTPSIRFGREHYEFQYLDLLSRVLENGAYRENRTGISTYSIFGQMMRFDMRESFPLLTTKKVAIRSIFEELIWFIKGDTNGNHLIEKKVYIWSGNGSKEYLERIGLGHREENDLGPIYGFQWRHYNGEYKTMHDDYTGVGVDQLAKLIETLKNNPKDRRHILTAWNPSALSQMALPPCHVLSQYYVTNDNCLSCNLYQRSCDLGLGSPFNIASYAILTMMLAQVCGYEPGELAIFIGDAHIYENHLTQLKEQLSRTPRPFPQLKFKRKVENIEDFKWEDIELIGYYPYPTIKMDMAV

T2: Bifunctional dihydrofolate reductase-thymidylate synthase (Cryptosporidium hominis), A0A0S4TER9 [C44S]
T2 sequence (whole entry): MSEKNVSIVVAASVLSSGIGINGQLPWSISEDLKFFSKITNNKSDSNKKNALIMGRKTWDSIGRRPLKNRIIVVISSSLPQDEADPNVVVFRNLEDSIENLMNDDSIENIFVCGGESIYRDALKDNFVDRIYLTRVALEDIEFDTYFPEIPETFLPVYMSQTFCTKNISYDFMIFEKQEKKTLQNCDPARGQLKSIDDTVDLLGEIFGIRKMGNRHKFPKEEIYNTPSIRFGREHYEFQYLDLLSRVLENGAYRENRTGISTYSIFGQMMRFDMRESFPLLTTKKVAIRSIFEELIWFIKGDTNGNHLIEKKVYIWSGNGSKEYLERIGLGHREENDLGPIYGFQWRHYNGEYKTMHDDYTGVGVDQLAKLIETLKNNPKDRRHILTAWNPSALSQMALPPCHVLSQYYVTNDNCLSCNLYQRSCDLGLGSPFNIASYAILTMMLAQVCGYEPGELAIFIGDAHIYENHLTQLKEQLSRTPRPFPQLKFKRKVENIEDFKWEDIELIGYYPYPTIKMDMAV

T3: Dihydrofolate reductase (Homo sapiens) (UniProt P00374)
T3 sequence (whole entry): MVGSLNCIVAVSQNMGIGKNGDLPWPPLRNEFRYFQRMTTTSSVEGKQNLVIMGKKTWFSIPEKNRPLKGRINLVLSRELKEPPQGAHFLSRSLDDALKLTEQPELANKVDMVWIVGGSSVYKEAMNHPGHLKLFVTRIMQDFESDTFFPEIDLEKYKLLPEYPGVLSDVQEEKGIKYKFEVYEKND

B1: Bifunctional dihydrofolate reductase-thymidylate synthase (Cryptosporidium hominis), A0A0S4TER9 (protein)
chain: MSEKNVSIVVAASVLSSGIGINGQLPWSISEDLKFFSKITNNKCDSNKKNALIMGRKTWDSIGRRPLKNRIIVVISSSLPQDEADPNVVVFRNLEDSIENLMNDDSIENIFVCGGESIYRDALKDNFVDRIYLTRVALEDIEFDTYFPEIPETFLPVYMSQTFCTKNISYDFMIFEKQEKKTLQNCDPARGQLKSIDDTVDLLGEIFGIRKMGNRHKFPKEEIYNTPSIRFGREHYEFQYLDLLSRVLENGAYRENRTGISTYSIFGQMMRFDMRESFPLLTTKKVAIRSIFEELIWFIKGDTNGNHLIEKKVYIWSGNGSKEYLERIGLGHREENDLGPIYGFQWRHYNGEYKTMHDDYTGVGVDQLAKLIETLKNNPKDRRHILTAWNPSALSQMALPPCHVLSQYYVTNDNCLSCNLYQRSCDLGLGSPFNIASYAILTMMLAQVCGYEPGELAIFIGDAHIYENHLTQLKEQLSRTPRPFPQLKFKRKVENIEDFKWEDIELIGYYPYPTIKMDMAV

How the values were obtained:
[1] = target: T1, Bifunctional dihydrofolate reductase-thymidylate synthase (Cryptosporidium hominis); test: (§1) Inhibition of recombinant Cryptosporidium hominis TS-DHFR expressed in Escherichia coli PA414 assessed as reduction in DHFR steady state activity at 500 uM using [3',5',7,9-3H]-H2folate as substrate preincubated for 10 mins before NADPH addition for 5 mins followed by substrate addition and measured after 5 mins by NADPH based radiometric chemical quench assay relative to control
Summary of the method: (§2)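 Radiometric DHFR steady-state activity assay on recombinant ChTS-DHFR. Compound was incubated with the enzyme for 10 min before the reaction was started. Single-point screen was at 500 µM, and dose-dependence was also assessed. Activity is expressed as percent of control.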

[2] = Solubility of the compound at >500 uM; format: physicochemical
[3] = target: T1, Bifunctional dihydrofolate reductase-thymidylate synthase (Cryptosporidium hominis); test: as §1, with “activity” for “activity at 500 uM”; summary of the method: as §2
[4] = target: T1, Bifunctional dihydrofolate reductase-thymidylate synthase (Cryptosporidium hominis); test: as §1, with “1 hr to 72 hrs” for “10 mins”; conditions: TDE = time-dependent effect
Summary of the method: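 Compound at 500 µM was incubated with ChTS-DHFR for 1 h, 16 h, 48 h or 72 h before the radiometric DHFR reaction was initiated, to follow time-dependent inhibition. The standard assay uses a 10 min incubation.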

[5] = test system: T2, Bifunctional dihydrofolate reductase-thymidylate synthase (Cryptosporidium hominis), A0A0S4TER9 [C44S]; test: as §1, with “TS-DHFR Cys44Ser mutant” for “TS-DHFR”, “16 hrs” for “10 mins”
Summary of the method: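 Wild-type and Cys44Ser mutant ChTS-DHFR, each incubated 16 h with compound before the radiometric DHFR reaction was started. Read-out was percent DHFR activity.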

[6] = target: T3, Dihydrofolate reductase (Homo sapiens); test: Inhibition of human DHFR assessed as decrease in DHFR steady state activity at 500 uM using [3',5',7,9-3H]-H2folate as substrate preincubated for 16 hrs before NADPH addition incubated for 5 mins followed by substrate addition and measured after 5 mins by NADPH based radiometric chemical quench assay relative to control
Summary of the method: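 Radiometric DHFR steady-state assay with human DHFR. Compound and enzyme were incubated for 16 h before the reaction was started. Percent inhibition was read relative to control.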

[7] = test system: Cryptosporidium hominis; test: Ratio of inhibition of recombinant Cryptosporidium hominis TS-DHFR Cys44Ser mutant expressed in Escherichia coli PA414 to inhibition of recombinant Cryptosporidium hominis TS-DHFR expressed in Escherichia coli PA414
[8] = target: T1, Bifunctional dihydrofolate reductase-thymidylate synthase (Cryptosporidium hominis); test: Inhibition of recombinant Cryptosporidium hominis TS-DHFR expressed in Escherichia coli PA414 assessed as decrease in TS activity
[9] = target: T1, Bifunctional dihydrofolate reductase-thymidylate synthase (Cryptosporidium hominis); test: (§3) Mixed noncompetitive inhibition of recombinant Cryptosporidium hominis TS-DHFR expressed in Escherichia coli PA414 assessed as Kobs at 100 uM […] preincubated for 10 mins before NADPH addition for 5 mins followed by substrate addition and measured after 5 mins by Lineweaver-Burk plot analysis (reference value: 1.98 +/- 0.09 /s)
[10] = target: T1, Bifunctional dihydrofolate reductase-thymidylate synthase (Cryptosporidium hominis); test: as §3, with “250” for “100”
[11] = compound: Cc1cc(Br)ccc1NC(=S)Nc1cccc(NC(=O)c2ccccc2O)c1; test: (§4) Mixed noncompetitive inhibition of recombinant Cryptosporidium hominis TS-DHFR expressed in Escherichia coli PA414 assessed as substrate Kcat at 100 uM using varying levels of [3',5',7,9-3H]-H2folate as substrate preincubated for 10 mins before NADPH addition for 5 mins followed by substrate addition and measured after 5 mins by Lineweaver-Burk plot analysis (reference value: 2.17 +/- 0.04 /s)
[12] = compound: Cc1cc(Br)ccc1NC(=S)Nc1cccc(NC(=O)c2ccccc2O)c1; test: as §4, with “250” for “100”
[13] = compound: Cc1cc(Br)ccc1NC(=S)Nc1cccc(NC(=O)c2ccccc2O)c1; test: as §4, with “Km” for “Kcat”, “1.2” for “2.17”, “0.2 uM)” for “0.04 /s)”
[14] = compound: Cc1cc(Br)ccc1NC(=S)Nc1cccc(NC(=O)c2ccccc2O)c1; test: as §4, with “Km” for “Kcat”, “250” for “100”, “1.2” for “2.17”, “0.2 uM)” for “0.04 /s)”

| Molecule | inhibition [1] [%] | also measured |
| --- | --- | --- |
| COc1cc(C(F)(F)F)c(C(N)=O)cn1 | 0.29 |  |
| O=C(O)c1nccnc1-c1nc(=O)c2ccccc2[nH]1 | -4.4 |  |
| Oc1nc2ccccc2nc1O | -2.6 |  |
| O=C(Nc1ccc(Br)cc1)c1ccccc1O | 8.8 |  |
| O=C(Nc1cc(Cl)cc(Cl)c1)c1ccccc1O | 9.8 |  |
| O=C(Nc1ccc(Cl)cc1)c1cc(I)ccc1O | 47 | solubility [2]: Insoluble; inhibition [3]: Dose-dependent effect |
| Nc1cccc(NC(=O)c2ccccc2O)c1 | -1.3 |  |
| CCOC(=O)C(=CNNC(=O)[C@@H]1[C@@H](C(=O)O)[C@H]2C=C[C@@H]1C2)C(=O)OCC | -4.4 |  |
| O=C(O)C[C@@H]1SC(c2ccc3c(c2)OCO3)=NC1=O | -0.67 |  |
| O=C1NC(=S)NC(=O)C1=Cc1c[nH]c2ccccc12 | -1.6 |  |
| CCOC(=O)C1=C(C)NC(C)=C(C(=O)OCC)C1c1ccc2c(c1)OCO2 | -7.9 |  |
| O=C(Nc1cc(Cl)cc(Cl)c1)c1cc(Br)ccc1O | 49 | solubility [2]: Insoluble; inhibition [3]: Dose-dependent effect |
| NC(=S)Cc1c(Cl)sc2ccc(Cl)cc12 | 32.6 |  |
| O=c1ccn([C@H]2C[C@H](O)[C@@H](CO)O2)c(=O)[nH]1 | -5.3 |  |
| O=C(Nc1ccc(F)c(Cl)c1)c1cc(Br)ccc1O | 61 | solubility [2]: Insoluble; inhibition [3]: Dose-dependent effect |
| Nc1cc(NC(=O)c2ccccc2O)ccc1Cl | -1.3 |  |
| O=C(NCc1cccs1)c1ccc2nccnc2c1 | 2 |  |

| Molecule | inhibition [1] [%] | also measured |
| --- | --- | --- |
| NCc1ccc(NC(=O)c2ccccc2O)cc1 | 1.1 |  |
| Cc1cc2c(cc1C)N[C@H](C)CC(=O)N2 | -3.8 |  |
| O=C(Nc1cccc(S)c1)c1cc(Br)ccc1O |  | inhibition ([1]; TDE = time-dependent effect): Tde; inhibition [4]: Tde; inhibition [5]: inactive; inhibition [6]: 95% |
| COc1ccc(Br)c(OC)c1C(=O)NC(=O)Nc1cc(Cl)cc(Cl)c1 | 7.9 |  |
| O=C(Nc1cccc(Cl)c1)c1cc(Cl)ccc1O | 54 | solubility [2]: Insoluble; inhibition [3]: Dose-dependent effect |
| Cc1ccc(C(=O)Nc2cccc(S)c2)c(O)c1 |  | inhibition [4]: Tde; inhibition [5]: 38%; Ratio [7]: 2; inhibition [6]: inactive |
| Cc1cc(Br)ccc1NC(=S)Nc1cccc(NC(=O)c2ccccc2O)c1 | 52.2 | inhibition [8]: inactive; solubility [2]: Insoluble; K [9]: 1.6 s⁻¹; K [10]: 1.33 s⁻¹; inhibition [3]: Dose-dependent effect |
| O=C(Nc1ccc(Cl)cc1)c1cc(Br)ccc1O | 11.1 |  |
| O=C(Nc1cc(C(F)(F)F)cc(C(F)(F)F)c1)c1cc(Br)ccc1O | 24.4 |  |
| CNC(=O)c1ccc(NC(=O)c2ccccc2O)cc1 | 14.7 |  |
| CC(=O)C[C@@]1(O)C(=O)Nc2ccc(F)cc21 | -6 |  |
| Cc1ccc(C(=O)Nc2cc(Cl)cc(Cl)c2)c(O)c1 | 61 | solubility [2]: Insoluble; inhibition [3]: Dose-dependent effect; inhibition [5]: inactive |
| O=C(Nc1ccccc1O)c1ccc(Br)cc1O | -0.176 |  |
| O=C(Nc1ccc(F)cc1)c1cc(Br)ccc1O | 20 |  |
| O=C(NNC(=O)c1ccccc1CO)c1ccc(Cl)c(Cl)c1 | 21.2 |  |
| B1 |  | kcat [11]: 1.9 s⁻¹; kcat [12]: 1.2 s⁻¹; Km [13]: 1.3 µM; Km [14]: 1.4 µM |
